Rows were chosen to be rich in hits. Some 0.55% of all compounds tested hit in one or more screens of this group.
TRPN1 ag: zebrafish TRPN1 (NompC) channel agonism. HEK293 zebrafish TRPN1-YFP, Fluo-8 calcium fluorescence; 100% = response to 87 µM carbachol. activation, % at 3 µM. 0.18% of 220,000 active. AID 1424;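 active means activation above its plate's cutoff, the mean activation of test wells on that plate plus 3 SD, cut at about 19% in these data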;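 further: 0% = DMSO alone and 100% = 87 µM carbachol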
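Assay system: Zebrafish TRPN1-YFP in HEK293 cells | Incubation: Dye loading 1 h at 37 °C, then 30 min room temperature | Measured by: Kinetic Fluo-8 fluorescence, ex 470-495, em 515-575 nm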
OXTR potentiator: potentiators of human oxytocin receptor. activation, % at 3 µM. AID 2445. 0.061% of 320,000 active. P30559. CHO-OTR cells, Fluo-8 calcium fluorescence, potentiator mode; 0% = oxytocin EC15, 100% = EC100;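 active means activation above that plate's cutoff, the mean activation of tested compounds plus 3 SD, cut at about 6.6% in these data, passing the limit was not always enough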;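 further: 100% uses oxytocin at 75 nM as the full agonist control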
Target sequence (P30559 whole entry, looked up): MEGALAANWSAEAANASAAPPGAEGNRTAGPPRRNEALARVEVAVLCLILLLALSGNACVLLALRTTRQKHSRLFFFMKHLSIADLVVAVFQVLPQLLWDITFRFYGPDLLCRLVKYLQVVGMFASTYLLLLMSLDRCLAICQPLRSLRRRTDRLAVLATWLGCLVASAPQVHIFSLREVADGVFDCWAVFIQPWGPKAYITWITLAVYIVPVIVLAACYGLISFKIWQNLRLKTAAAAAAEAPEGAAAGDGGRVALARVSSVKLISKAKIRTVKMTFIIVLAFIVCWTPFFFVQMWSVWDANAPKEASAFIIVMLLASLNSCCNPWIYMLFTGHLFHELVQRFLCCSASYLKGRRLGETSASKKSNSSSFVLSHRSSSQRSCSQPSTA
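Replication – single well per compound, singlicate · Assay system – CHO cell line stably expressing human OTR · Timing – 6 min pre-incubation, 100 s read · Measure – normalized max/min fluorescence ratio, % activation · Doses – 3.0 µM, one dose · Detection – Fluo-8 calcium dye fluorescence · Probe or stimulus – oxytocin near EC15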
OXTR agonist: human OXTR agonism. 0.32% of 320,000 active. CHO-OTR cells, Fluo-8 calcium fluorescence; normalized: DMSO 0%, oxytocin 100%. activation, % at 3 µM. P30559;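 active means activation above the mean of all tested compounds plus 3 SD, cutoff set per screening run, cut at about 20% in these data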;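 further: peak over basal fluorescence ratio from a 100 s FLIPR kinetic read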
V1aR counter: activates human V1a receptor in oxytocin agonist counter-screen. P37288. CHO-V1R cells, Fluo-8 calcium fluorescence, agonist mode; 0% DMSO, 100% 3 nM vasopressin. activation, % at 3 µM. 0.25% of 320,000 active. AID 2797;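 active means activation above the mean activation of all tested compounds plus 3 SD, per screening run, cut at about 20% in these data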;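 further: signal is peak over basal fluorescence ratio across a 100 second FLIPR read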
TRPML3 ag: activates the human TRPML3 channel. 0.29% of 220,000 active. Q8TDD5. activation, % at 3 µM. HEK293 TRPML3-YFP, Fluo-8 calcium fluorescence; 100% = the carbachol control signal. AID 1448;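 active means activation above its plate's cutoff, the mean activation of the plate's test wells plus 3 SD, cut at about 12% in these data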;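 further: 0% = DMSO only wells and 100% = carbachol wells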
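Material: TRPML3-YFP stable HEK293 cells | Dosing: One concentration, 3 µM nominal, 0.3% DMSO | Timing: 125 s total fluorescence read per well | Technique: Fluo-8 calcium dye fluorescence, ex 470-495, em 515-575 nm | Measure: Percent activation from peak-to-basal fluorescence ratio, scaled between DMSO and carbachol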
The depositor's hits bear a star; · = no result shown.

SMILES	TRPN1 ag	OXTR potentiator	OXTR agonist	V1aR counter	TRPML3 ag
Cc1ccc(O)c(C(=O)c2cc(C#N)c(=O)n(-c3nccs3)c2)c1	45*	-15	66*	54*	19*
CC(=O)NNC(=S)NC(=O)c1cccc([N+](=O)[O-])c1	0	-5	5	1	1
O=C(Nc1ccccc1)Nc1ncc([N+](=O)[O-])s1	22*	·	·	·	17*
O=C(NNC(=S)NC(=O)c1ccccc1Cl)c1cccc([N+](=O)[O-])c1	·	-11	28*	23*	·
Cc1cc(N2CCCC2)ccc1/C=C1\NC(=S)N(C)C1=O	14	-20	54*	49*	9
O=C(NNC(=S)NC(=O)c1ccc(Br)cc1)c1cccc([N+](=O)[O-])c1	·	-25	31*	64*	·
CSc1ccc(Cn2nnc(C(=O)NCc3ccccc3)c2N)cc1	19	-26	36*	36*	11
CCOCc1nnc(NC(=O)C2c3ccccc3Oc3ccccc32)s1	16	-11	30*	22*	7
CCN(CC(=O)NCc1cccs1)C(=O)c1cc(S(=O)(=O)NCc2ccccc2)ccc1C	·	-8	-1	-1	·
COc1ccccc1Nc1nc(-c2ccccc2)nc2ccccc12	1	-7	-2	0	1
CCOC(=O)C1CCCN(C2=NC(=O)/C(=C/c3ccc(N(C)C)cc3)S2)C1 (stereo not drawn)	·	-23	35*	34*	·
CN(C(=O)c1ccc(NC(=O)Cc2cccc([N+](=O)[O-])c2)cc1)C1CC1	·	-7	1	1	·
O=C1C=C(Nc2ccc(Cl)cc2Cl)CC(c2ccco2)C1 (stereo not drawn)	-1	0	0	0	0
COc1ccc(CCn2c(-c3cc([N+](=O)[O-])cc([N+](=O)[O-])c3)nc3nc4ccccc4nc32)cc1	-1	0	0	1	1
Cc1ccc(NC(=O)CSc2nnc(-c3cccs3)o2)cc1S(=O)(=O)N1CCCCC1	1	-5	-1	-1	0
Nc1nc(Nc2cccc(F)c2)nc(NCCO)c1[N+](=O)[O-]	-1	12*	-2	-1	0
COC(=O)C1(c2ccccc2)NC(c2cccs2)C2C(=O)N(c3ccccc3)C(=O)C21 (stereo not drawn)	-2	-19	23*	21*	0
O=C(NNC(=S)NCc1ccccc1)c1cccc([N+](=O)[O-])c1	2	2	1	0	0
CC1=NN(c2ccccc2)C(=O)/C1=C\C=C\c1ccccc1	-1	-3	-1	-1	1
Cc1cc(C)cc(NC(=O)c2nnn(Cc3cc(C)ccc3C)c2N)c1	16	-27	35*	42*	11
O=C(Nc1cccc(Cl)c1)Nc1csc([N+](=O)[O-])c1	19*	-8	17	8	12*
COc1ccc(CCNC(=O)N[C@@H](Cc2ccccc2)C(=O)O)cc1	·	-5	0	1	·
Cc1cc(/C=C2\C(=N)N3N=C(C(C)C)SC3=NC2=O)c(C)n1Cc1ccccc1	10	-22	48*	44*	3
COc1ccccc1-c1cc(C(=O)NC2CCN(C)CC2)c2ccc(Cl)c(C)c2n1	·	-3	20*	12	·
COc1cc(NC(=O)Cc2nn(C)c(=O)c3ccccc23)cc(OC)c1OC	1	-7	0	2	0
SMILES	TRPN1 ag	OXTR potentiator	OXTR agonist	V1aR counter	TRPML3 ag
CCCCn1c(N)c(N(CCC(C)C)C(=O)CSc2nncn2-c2ccccc2)c(=O)[nH]c1=O	·	-8	0	0	·
CCCCC(=O)NC(=S)NNC(=O)CCc1ccccc1	4	-1	1	0	1
OC(c1cc(-c2ccc(C(F)(F)F)cc2)nc(C(F)(F)F)c1)C1CCCCN1 (stereo not drawn)	7	-13	23*	26*	5
CC(=O)n1cc([C@H]2C=C(C(=O)NCc3ccccc3)O[C@@H](OCc3ccc(CO)cc3)C2)c2ccccc21	1	-14	2	1	0
C=C(C)CN(CC)C(=O)COc1ccc(S(=O)(=O)Nc2ccc(OC)cc2)cc1	11	-22	29*	24*	4
CCOC(=O)C1=C(N)Oc2c(oc(CO)cc2=O)C1c1ccccc1 (stereo not drawn)	-1	-8	2	1	-1
CCOc1cc(/C=C2\SC(=S)N(Nc3ccccc3)C2=O)ccc1O	22*	-18	47*	27*	16*
O=c1c2[nH]c3ccccc3c2ncn1CCC1=CCCCC1	0	-5	-1	-1	2
COCCNC(=S)N1CCC(C(=O)c2ccc3c(c2)OCCO3)CC1	3	-12	4	2	2
CC(C)(C)C(=O)NC(=S)NNC(=O)C(c1ccccc1)c1ccccc1	168*	-9	89*	127*	114*
O=C(/C=C/c1cccs1)NC(=S)NNC(=O)c1ccccc1O	21*	-12	18	14	14*
CCN1/C(=C/c2ccc3cc(C)ccc3[n+]2CC)Sc2ccccc21	83*	-18	30*	32*	30*
CCOc1ccc(N(CC(=O)O)S(=O)(=O)c2ccc(F)cc2)cc1	70*	-9	0	0	1
NC(CCCCc1ccccc1)c1cccc2ccccc12 (stereo not drawn)	·	-16	21*	3	·
Cc1cc(=O)[nH]c(SCC(=O)Nc2ccccc2C)n1	20*	-3	1	1	1
COc1ccc(NC(=O)CNC(=O)C23CC4CC(CC(C4)C2)C3)c(OC)c1	·	-10	0	1	·

Screening results: PubChem, The Scripps Research Institute Molecular Screening Center
